Active and inactive are the calls of the source. The rule behind the calls is not given here. Where a SMILES comes first, the peptide text is derived from it.
Key:
Format in all cases: functional, cell-based
[1] = biological target: Calcitonin gene-related peptide type 1 receptor (Homo sapiens) (UniProt Q16602); test: Antagonist activity against human CGRP1 expressed in HEK293 cells assessed as inhibition of human alpha-CGRP-promoted cAMP production upto 100 uM
Method in brief: (§1)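 HEK293 cells stably expressing CRLR, seeded at 5000 cells/well. Cells preincubated with peptide analogues for 15 min at 37 °C, then stimulated with 0.5 nM α-CGRP for 15 min at 37 °C. cAMP measured with a fluorescence-based kit. Peptides tested up to 100 µM. At least three independent experiments in triplicate, analysed by nonlinear curve fitting; mean ± SEM.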

[2] = biological target: Calcitonin gene-related peptide type 1 receptor (Homo sapiens) (UniProt Q16602); test: Partial agonist activity at human CGRP1 expressed in HEK293 cells assessed by measuring cAMP production upto 1 uM
Method in brief: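 HEK293 cells stably expressing CRLR were exposed to CGRP27-37 analogues up to 1 µM without α-CGRP. cAMP production was measured with a fluorescence-based kit as the read-out.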

[3] = biological target: Calcitonin gene-related peptide type 1 receptor (Homo sapiens) (UniProt Q16602); test: (§2) Antagonist activity against human CGRP1 expressed in HEK293 cells assessed as inhibition of human alpha-CGRP-promoted cAMP production; set-up: concentration or dose not given beside the values; conditions: concentration not given here; method in brief: as §1
[4] = biological target: Calcitonin gene-related peptide type 1 receptor (Homo sapiens, UniProt O60894+Q16602); test: as §2; method in brief: as §1
Calcitonin gene-related peptide type 1 receptor, sequence (Q16602 whole entry, one chain of several): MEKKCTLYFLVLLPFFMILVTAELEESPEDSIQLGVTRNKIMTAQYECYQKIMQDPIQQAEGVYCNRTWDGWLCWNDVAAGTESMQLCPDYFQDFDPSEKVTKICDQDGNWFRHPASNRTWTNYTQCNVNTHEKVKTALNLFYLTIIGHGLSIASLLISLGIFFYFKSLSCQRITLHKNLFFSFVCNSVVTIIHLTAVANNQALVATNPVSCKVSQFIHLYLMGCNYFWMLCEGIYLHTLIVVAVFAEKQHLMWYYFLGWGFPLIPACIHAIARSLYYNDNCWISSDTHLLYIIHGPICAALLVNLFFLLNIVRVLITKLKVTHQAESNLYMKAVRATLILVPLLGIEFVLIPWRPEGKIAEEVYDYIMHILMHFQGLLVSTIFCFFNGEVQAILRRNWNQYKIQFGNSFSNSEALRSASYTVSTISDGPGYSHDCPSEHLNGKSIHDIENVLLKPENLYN

Calcitonin gene-related peptide type 1 receptor (Homo sapiens), sequence (Q16602 whole entry): as the sequence (Q16602 whole entry, one chain of several) above

Row | Molecule | Activity [1] | Activity [2] | inhibition [3] [%] | IC50 [4] [µM]
1 | CC(C)[C@H](NC(=O)[C@H](CC(=O)O)NC(=O)[C@@H](NC(=O)[C@@H]1CCCN1C(=O)[C@@H](NC(=O)[C@H](N)Cc1ccccc1)C(C)C)[C@@H](C)O)C(=O)NCC(=O)N1CCC[C@H]1C(=O)N[C@@H](Cc1ccccc1)C(=O)NN(C)C(=O)N[C@@H](Cc1ccccc1)C(N)=O | – | inactive | 51 | –
2 | CC(C)[C@H](NC(=O)[C@H](CC(=O)O)NC(=O)[C@@H](NC(=O)[C@@H]1CCCN1C(=O)[C@@H](NC(=O)[C@H](N)Cc1ccccc1)C(C)C)[C@@H](C)O)C(=O)NCC(=O)N1CCC[C@H]1C(=O)NN(Cc1ccccc1)C(=O)N[C@@H](C)C(=O)N[C@@H](Cc1ccccc1)C(N)=O | – | inactive | 69 | –
3 | CC(C)[C@H](NC(=O)[C@H](CC(=O)O)NC(=O)[C@@H](NC(=O)[C@@H]1CCCN1C(=O)[C@@H](NC(=O)[C@@H](N)Cc1ccccc1)C(C)C)[C@@H](C)O)C(=O)N[C@H]1CC[C@H]2CC[C@@H](C(=O)N[C@@H](Cc3ccccc3)C(=O)N[C@@H](C)C(=O)N[C@@H](Cc3ccccc3)C(N)=O)N2C1=O | – | inactive | 70 | 0.107
4 | CC(C)[C@H](NC(=O)[C@H](CC(=O)O)NC(=O)[C@@H](NC(=O)[C@@H]1CCCN1C(=O)[C@@H](NC(=O)[C@@H](N)Cc1ccccc1)C(C)C)[C@@H](C)O)C(=O)NCC(=O)N1CCC[C@H]1C(=O)N[C@@H](Cc1ccccc1)C(=O)N[C@@H](C)C(=O)N[C@@H](Cc1ccccc1)C(N)=O | – | inactive | 68 | –
5 | CC(C)[C@H](NC(=O)[C@H](CC(=O)O)NC(=O)[C@@H](NC(=O)[C@@H]1CCCN1C(=O)[C@@H](NC(=O)[C@@H](N)Cc1ccccc1)C(C)C)[C@@H](C)O)C(=O)NCC(=O)N[C@H]1CC[C@H]2CC[C@@H](C(=O)N[C@@H](C)C(=O)N[C@@H](Cc3ccccc3)C(N)=O)N2C1=O | inactive | inactive | – | –
6 | CC(C)[C@H](NC(=O)[C@H](CC(=O)O)NC(=O)[C@@H](NC(=O)[C@@H]1CCCN1C(=O)[C@@H](NC(=O)[C@@H](N)Cc1ccccc1)C(C)C)[C@@H](C)O)C(=O)N[C@H]1C[C@H]2CCC[C@@H](C(=O)N[C@@H](Cc3ccccc3)C(=O)N[C@@H](C)C(=O)N[C@@H](Cc3ccccc3)C(N)=O)N2C1=O | inactive | inactive | – | –
7 | CC(C)[C@H](NC(=O)[C@H](CC(=O)O)NC(=O)[C@@H](NC(=O)[C@@H]1CCCN1C(=O)[C@@H](NC(=O)[C@@H](N)Cc1ccccc1)C(C)C)[C@@H](C)O)C(=O)NCC(=O)N1CCC[C@H]1C(=O)N[C@@H](Cc1ccccc1)C(=O)NN(C)C(=O)N[C@@H](Cc1ccccc1)C(N)=O | – | – | – | 3.55
8 | CC(C)[C@H](NC(=O)N(CC(=O)O)NC(=O)[C@@H](NC(=O)[C@@H]1CCCN1C(=O)[C@@H](NC(=O)[C@@H](N)Cc1ccccc1)C(C)C)[C@@H](C)O)C(=O)NCC(=O)N1CCC[C@H]1C(=O)N[C@@H](Cc1ccccc1)C(=O)N[C@@H](C)C(=O)N[C@@H](Cc1ccccc1)C(N)=O (HELM PEPTIDE1{F.V.P.T.[O=C(O)CN(N[*:1])C(=O)[*:2]].V.G.P.F.A.F.[am]}$$$$V2.0) | – | inactive | 59 | 0.38

Second part, the molecule after the results:

Row | Activity [1] | Activity [2] | inhibition [3] [%] | IC50 [4] [µM] | Molecule
9 | inactive | inactive | – | – | CC(C)[C@H](NC(=O)[C@@H](N)Cc1ccccc1)C(=O)N1CCC[C@@H]1C(=O)N[C@H](C(=O)N[C@@H](CC(=O)O)C(=O)N[C@H]1C[C@H]2CCC[C@@H](C(=O)N3CCC[C@H]3C(=O)N[C@@H](Cc3ccccc3)C(=O)N[C@@H](C)C(=O)N[C@@H](Cc3ccccc3)C(N)=O)N2C1=O)[C@H](C)O
10 | inactive | inactive | – | – | CC(C)[C@H](NC(=O)[C@@H](N)Cc1ccccc1)C(=O)N1CCC[C@H]1C(=O)N[C@H](C(=O)N[C@H]1C[C@H]2CCC[C@@H](C(=O)NCC(=O)N3CCC[C@H]3C(=O)N[C@@H](Cc3ccccc3)C(=O)N[C@@H](C)C(=O)N[C@@H](Cc3ccccc3)C(N)=O)N2C1=O)[C@H](C)O
11 | – | inactive | 69 | 0.589 | CC(C)[C@H](NC(=O)[C@H](CC(=O)O)NC(=O)[C@@H](NC(=O)[C@@H]1CCCN1C(=O)[C@@H](NC(=O)N(N)Cc1ccccc1)C(C)C)[C@@H](C)O)C(=O)NCC(=O)N1CCC[C@H]1C(=O)N[C@@H](Cc1ccccc1)C(=O)N[C@@H](C)C(=O)N[C@@H](Cc1ccccc1)C(N)=O
12 | – | – | – | 5.75 | CC(C)[C@H](NC(=O)[C@H](CC(=O)O)NC(=O)[C@@H](NC(=O)[C@@H]1CCCN1C(=O)[C@@H](NC(=O)[C@@H](N)Cc1ccccc1)C(C)C)[C@@H](C)O)C(=O)NCC(=O)N1CCC[C@H]1C(=O)NN(Cc1ccccc1)C(=O)N[C@@H](C)C(=O)N[C@@H](Cc1ccccc1)C(N)=O
13 | – | inactive | 70 | – | CC(C)[C@H](NC(=O)[C@H](CC(=O)O)NC(=O)[C@@H](NC(=O)[C@@H]1CCCN1C(=O)[C@@H](NC(=O)[C@H](N)Cc1ccccc1)C(C)C)[C@@H](C)O)C(=O)NNC(=O)N1CCC[C@H]1C(=O)N[C@@H](Cc1ccccc1)C(=O)N[C@@H](C)C(=O)N[C@@H](Cc1ccccc1)C(N)=O
14 | – | – | – | 0.0676 | CC(C)[C@H](NC(=O)[C@H](CC(=O)O)NC(=O)[C@@H](NC(=O)[C@@H]1CCCN1C(=O)[C@@H](NC(=O)[C@@H](N)Cc1ccccc1)C(C)C)[C@@H](C)O)C(=O)NNC(=O)N1CCC[C@H]1C(=O)N[C@@H](Cc1ccccc1)C(=O)N[C@@H](C)C(=O)N[C@@H](Cc1ccccc1)C(N)=O
15 | – | – | 68 | 4.47 | CC(C)[C@H](NC(=O)[C@H](CC(=O)O)NC(=O)[C@@H](NC(=O)[C@@H]1CCCN1)[C@@H](C)O)C(=O)NCC(=O)N1CCCN1C(=O)N[C@@H](Cc1ccccc1)C(=O)N[C@@H](C)C(=O)N[C@@H](Cc1ccccc1)C(N)=O (HELM PEPTIDE1{P.T.D.V.G.[O=C(N1CCCN1[*:1])[*:2]].F.A.F.[am]}$$$$V2.0)
16 | – | – | 81 | 0.776 | H-PTDVGPFAF-NH2

— ChEMBL document CHEMBL1142953, “Calcitonin gene-related peptide analogues with aza and indolizidinone amino acid residues reveal conformational requirements for antagonist activity at the human calcitonin gene-related peptide 1 receptor” (J Med Chem, 2007)
